Data set [1] relates to Rattus norvegicus. Description: Maximal reduction in percent (Partial response) of 5-HTP accumulation rat hemispheres at highest test dose of 50 uM/Kg (sc). It counts as functional. Put shortly:
(§1)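 Male Sprague-Dawley rats were pretreated with reserpine 5 mg/kg sc 18 h before dosing. DOPA and 5-HTP in limbic system, striatum and hemispheres were measured by HPLC with electrochemical detection. Dose-response curves used 4–6 dose levels (n = 4) for each region; ED50 was estimated graphically. Partial responses are given as the maximal % reduction at the highest dose tested.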

The subject of data set [2] is Rattus norvegicus. The experiment in a line: Maximal reduction in percent (Partial response) of DOPA accumulation rat limbic system at highest test dose of 50 uM/Kg (sc). In kind it is functional.
For data set [3], the system named is Rattus norvegicus. Description: In vivo evaluation for DOPA accumulation in the hemispheres in male rats at highest dose tested at 50 uM/Kg; inactive. In kind it is functional, organism-based. Put shortly: as §1
The target of the next data set is D(2) dopamine receptor (Rattus norvegicus, UniProt P61169). Description: Displacement of [3H]spiperone from dopamine receptor D2. Put shortly:
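Rat striatal membranes in 50 mM potassium phosphate buffer (3 mg original tissue) incubated with 0.5 nM [3H]spiperone for 10 min at 37 °C. Nonspecific binding was defined with 10 μM 6,7-ADTN. Ki was calculated by Cheng–Prusoff; triplicates, 3–7 experiments.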
On the technique in general: In a radioligand displacement assay an active substance lowers the binding of a labelled ligand.

The species entered for data set [4] is Rattus norvegicus. The experiment in a line: Compound was tested for 5HT, Dopamine agonist mediated response in reserpine pretreated rats; mix DA, 5-HT syndrome. In kind it is functional, organism-based. An outline of the steps: (§2)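 Male Sprague-Dawley rats (200–300 g) were given reserpine 5 mg/kg sc 18 h before testing, then the test drug sc in the neck (n = 4). Motor activity was recorded by photocells for 30 min, with gross behaviour observed throughout. 5-HT syndrome: flat body posture, extended limbs, reciprocal forepaw treading. DA response: locomotion and stereotypies.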

The test system of data set [5] is Rattus norvegicus. The experiment in a line: Maximal reduction in percent (Partial response) of DOPA accumulation rat corpus striatum at highest test dose of 50 uM/Kg (sc). It counts as functional. Put shortly:
as §1

The target in data set [6] is T1, 5-hydroxytryptamine receptor 1A (Rattus norvegicus, UniProt P19327).
T1 sequence (P19327 whole entry): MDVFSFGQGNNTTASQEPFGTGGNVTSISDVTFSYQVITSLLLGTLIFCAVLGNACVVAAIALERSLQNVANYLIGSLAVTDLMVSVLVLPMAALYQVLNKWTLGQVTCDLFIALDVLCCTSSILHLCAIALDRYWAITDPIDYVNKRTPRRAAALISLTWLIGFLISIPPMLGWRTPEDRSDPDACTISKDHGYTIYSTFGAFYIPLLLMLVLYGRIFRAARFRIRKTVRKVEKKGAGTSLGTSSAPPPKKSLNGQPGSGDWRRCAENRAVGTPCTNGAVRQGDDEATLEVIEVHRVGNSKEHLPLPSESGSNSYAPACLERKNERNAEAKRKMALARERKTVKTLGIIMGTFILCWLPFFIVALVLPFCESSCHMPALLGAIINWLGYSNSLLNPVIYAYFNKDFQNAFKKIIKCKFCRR
Description: In vitro binding affinity against 5-hydroxytryptamine 1A receptor using [3H]8-OH-DPAT. Put shortly:
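Rat whole-brain membranes (brainstem and cerebellum removed) in 50 mM Tris pH 8.0 containing NaCl, CaCl2, MgCl2 and 10 μM pargyline, 10 mg tissue per tube. Nonspecific binding was defined with 10 μM 5-HT. IC50 was taken by semi-log linear regression and Ki by Cheng–Prusoff; triplicates.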

The test system of data set [7] is Rattus norvegicus. The experiment in a line: In vivo evaluation for 5-HTP accumulation in the limbic system in male rats (sc). In kind it is functional. An outline of the steps: as §1
The subject of data set [8] is Rattus norvegicus. The experiment in a line: In vivo evaluation for 5-HTP accumulation in the hemispheres in male rats (sc). It counts as functional. Put shortly: as §1
Data set [9] relates to Rattus norvegicus. The experiment in a line: In vivo evaluation for 5-HTP accumulation in the corpus striatum in male rats (sc). In kind it is functional. An outline of the steps: as §1
The subject of data set [10] is Rattus norvegicus. Description: In vivo evaluation for DOPA accumulation in the limbic system in male rats (sc). It counts as functional. An outline of the steps:
as §1

The subject of data set [11] is Rattus norvegicus. The experiment in a line: In vivo evaluation for DOPA accumulation in the corpus striatum in male rats (sc). It counts as functional. An outline of the steps: as §1
In data set [12] the test system is Rattus norvegicus. The experiment in a line: Maximal reduction in percent (Partial response) of DOPA accumulation rat lhemispheres at highest test dose of 12.5 umol/kg (sc). It counts as functional. An outline of the steps:
as §1

Data set [13] can be described thus: Maximum concentration of the drug at 20 umol/dg administered perorally. In kind it is ADME, organism-based. Further details: route oral. The conditions noted are these: in vivo, po. Put shortly: (§3)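 Male Sprague-Dawley rats (300 g) with arterial catheters, used 24 h after surgery; rats dosed orally were starved 18 h. Drug was given po or iv. Blood (100–250 μL) was sampled at intervals up to 12 h and assayed by HPLC-fluorescence (ex 285, em 365) or GC/MS against spiked blank-blood standard curves. Cmax and tmax were taken from concentration–time curves; n = 4–6.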

Data set [14] deals with Rattus norvegicus. Description: In vivo evaluation for 5-HTP accumulation in the limbic system in male rats (po). In kind it is functional. An outline of the steps: as §1
The test system of data set [15] is Rattus norvegicus. Description: In vivo evaluation for DOPA accumulation in the corpus striatum in male rats at highest test dose of 45 uM/Kg; inactive. It counts as functional, organism-based. Put shortly:
as §1

Data set [16] in a line: Time taken to reach the maximum concentration of compound at 1 uM/dg administered intravenously. It counts as ADME, organism-based. The conditions noted are these: in vivo, iv. An outline of the steps:
as §3

Data set [17] is described as follows: Half life of compound at 1 uM/dg administered intravenously. In kind it is ADME, organism-based. The conditions noted are these: in vivo, iv. Put shortly: (§4)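 Male Sprague-Dawley rats (300 g) carrying arterial catheters, used 24 h after surgery; animals dosed orally were starved 18 h beforehand. Blood was sampled at intervals up to 12 h after dosing. Drug levels were measured by HPLC with fluorescence detection (ex 285, em 365) or by GC/MS, calibrated against spiked blank blood. AUC was taken from concentration-time curves; n = 4–6.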

The test system of data set [18] is Rattus norvegicus. Description: In vivo evaluation for DOPA accumulation in the limbic system in male rats at highest test dose of 45 uM/Kg; inactive. It counts as functional, organism-based. An outline of the steps:
as §1

Data set [19] deals with Rattus norvegicus. The experiment in a line: In vivo evaluation for 5-HTP accumulation in the corpus striatum in male rats.(sc). It counts as functional. Put shortly:
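Male Sprague-Dawley rats (200–300 g), reserpine-pretreated (5 mg/kg sc, 18 h before). Test drug was given sc in 4–6 doses (n = 4 per dose), with separate curves per brain area. 5-HTP in corpus striatum was measured by HPLC with electrochemical detection. ED50 was read from the dose–response curve.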

The subject of data set [20] is Rattus norvegicus. Description: Maximal reduction in percent (Partial response) of DOPA accumulation rat hemispheres at highest test dose of 61 uM/Kg (po); Inactive. In kind it is functional, organism-based. An outline of the steps: as §1
Data set [21] relates to Rattus norvegicus. Description: Maximal reduction in percent (Partial response) of DOPA accumulation rat corpus striatum at highest test dose of 61 uM/Kg (po). It counts as functional. Put shortly: as §1
The nature of data set [22]: Area under curve at 20 uM/dg administered perorally. It counts as ADME. The settings on record: po. Put shortly: as §4
Data set [23] in a line: Area under curve at 1 uM/dg administered intravenously. In kind it is ADME. The conditions noted are these: iv. Put shortly: as §4
Data set [24] in a line: Bioavailability in rat. In kind it is ADME, organism-based. The conditions noted are these: in vivo. An outline of the steps: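 Blood was drawn at intervals up to 12 h and assayed by HPLC-fluorescence or GC/MS against spiked blank-blood standards. F is the ratio of oral to intravenous areas under the blood concentration-time curves; n = 4–6.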
Data set [25] is filed under the species Rattus norvegicus. Description: Compound was tested for 5-HT behavioral response in reserpine pretreated rats; +5HT syndrome. In kind it is functional, organism-based. An outline of the steps: as §2
In data set [26] the test system is Rattus norvegicus. Description: In vivo evaluation for 5-HTP accumulation in the hemispheres in male rats (po). It counts as functional. Put shortly: as §1
Data set [27] can be described thus: Maximum concentration of the drug at 1 umol/dg administered intravenously. It counts as ADME, organism-based. Further details: route intravenous. The conditions noted are these: in vivo, iv. Put shortly: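 Male Sprague-Dawley rats (300 g) with arterial catheters were dosed 24 h after surgery; orally dosed rats were starved 18 h beforehand. Blood was sampled at intervals up to 12 h and analysed by HPLC with fluorescence detection (ex 285, em 365) or by GC/MS. Cmax is in pmol/mL and tmax in min, mean ± SEM, n = 4–6.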

Data set [28] concerns Rattus norvegicus. Description: In vivo evaluation for DOPA accumulation in the hemispheres in male rats at highest test dose of 45 uM/Kg; inactive. In kind it is functional, organism-based. Put shortly: as §1
The subject of data set [29] is Rattus norvegicus. Description: Maximal reduction in percent (Partial response) of DOPA accumulation rat limbic system at highest test dose of 61 uM/Kg (po). It counts as functional.
The subject of data set [30] is Rattus norvegicus. The experiment in a line: In vivo evaluation for 5-HTP accumulation in the corpus striatum in male rats (po). It counts as functional. Put shortly:
as §1

Experimental findings from ChEMBL document CHEMBL1126740, “(S)- and (R)-8-(di-n-propylamino)-6,7,8,9-tetrahydro-3H-benz[e]indole-1-carbaldehyde: a new class of orally active 5-HT1A-receptor agonists” (J Med Chem, 1993) are described below.

Usually ED50 stands for the dose that gives a 50% effect, or the effect in half of the subjects. What is called Ki is a dissociation constant, usually derived from enzyme kinetics or from competition with a known ligand. A high value points to a looser hold on the target. As a reminder, the Tmax is the time at which the peak concentration occurs. A word on the half-life: it is how long it takes for the measured level to halve. Higher therefore signals slow decline. Usually bioavailability stands for dose-corrected exposure relative to a reference, in per cent. Higher therefore signals good availability.

Activity calls are given as the source filed them. The calls are words filed in the database; no cut-off is given here.

Chain of D(2) dopamine receptor (P61169 whole entry): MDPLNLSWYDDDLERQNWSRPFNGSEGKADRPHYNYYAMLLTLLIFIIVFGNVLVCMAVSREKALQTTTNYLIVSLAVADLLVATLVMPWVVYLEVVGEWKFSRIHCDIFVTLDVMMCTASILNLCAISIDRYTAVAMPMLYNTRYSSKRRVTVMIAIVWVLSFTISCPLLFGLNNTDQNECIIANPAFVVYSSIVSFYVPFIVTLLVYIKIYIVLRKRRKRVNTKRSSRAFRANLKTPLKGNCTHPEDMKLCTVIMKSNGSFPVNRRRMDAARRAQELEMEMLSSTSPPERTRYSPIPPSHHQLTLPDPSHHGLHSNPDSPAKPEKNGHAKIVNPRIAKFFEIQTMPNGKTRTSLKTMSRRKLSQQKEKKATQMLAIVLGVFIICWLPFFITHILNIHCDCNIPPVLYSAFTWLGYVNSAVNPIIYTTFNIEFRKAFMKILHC

Consider `CCCN(CCC)C1CCc2cc3cc[nH]c3cc2C1` (stereo unspecified), for which the figures for the Reduction in the data set with Rattus norvegicus [1], in the data set with Rattus norvegicus [2] and in the data set on Rattus norvegicus [5] were 35%, 30% and 51%, respectively. Besides, the ED50 entry in the data set on Rattus norvegicus [3] was “inactive”. Also, the results for the Ki (at D(2) dopamine receptor; in data set [6]) were 350 nM and 570 nM, respectively. The Behavioral response result in the data set listed under Rattus norvegicus [4] is “Active”.

On to `CCCN(CCC)C1CCc2ccc3[nH]ccc3c2C1` (racemic), for which the ED50 worked out at 0.1 µmol/kg in the data set with Rattus norvegicus [7]; 0.11 µmol/kg in the data set on Rattus norvegicus [8]; 0.08 µmol/kg in the data set on Rattus norvegicus [9]; 0.18 µmol/kg in the data set on Rattus norvegicus [10]; 0.28 µmol/kg in the data set with Rattus norvegicus [11]. For the same compound, the affinity at D(2) dopamine receptor corresponds to a Ki of 156 nM. Further, in the data set filed under Rattus norvegicus [4], the Behavioral response entry was “Active”. The Reduction in the data set with Rattus norvegicus [12] amounted to 22%.

As for `CCCN(CCC)C1CCc2cccc(O)c2C1` (racemic) [8-OH-DPAT], the Cmax in data set [13] was 63 pM ml-1; in [27], 344 pM ml-1. Also, the ED50 with Rattus norvegicus [14] is 3 µmol/kg; in the data set with Rattus norvegicus [7] it was 0.052 µmol/kg; in the data set with Rattus norvegicus [19], 0.052 µmol/kg; in the data set with Rattus norvegicus [8], 0.063 µmol/kg; in the data set on Rattus norvegicus [26], 7.9 µmol/kg; in the data set on Rattus norvegicus [30], 7.9 µmol/kg. Moreover, the ED50 result in the data set with Rattus norvegicus [15], with Rattus norvegicus [18] and in the data set with Rattus norvegicus [28] was “inactive” throughout. In data set [16], the Tmax at 1 µM is 3 min. This compound showed a half-life in data set [17] of 72 min. In addition, the Reduction result in the data set with Rattus norvegicus [20] is “inactive”. The results for the Reduction with Rattus norvegicus [21] and in the data set on Rattus norvegicus [29] were 43% and 35%, respectively. This compound also yielded a Ki on D(2) dopamine receptor of 1360 nM. In addition, the AUC was determined as 104 pM/h/g in [22] and 213 pM/h/g in data set [23]. Further, the bioavailability in [24] worked out at 2.4%. In addition, the Behavioral response result in the data set listed under Rattus norvegicus [25] was “Active”.
